The EternaBench riboswitch data

Tested on: MS2 coat protein
Assay: apparent Kd, MS2 coat protein; higher = weaker binding; RNA-MaP array; FMN 200 µM where present
Summary of the method: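 On Illumina sequencing-chip clusters, designs were transcribed by stalled E. coli RNA polymerase and titrated with SNAP-549-labelled MS2 coat protein (0.7 or 1.5 nM, doubling to 3 µM), without and then with constant ligand, in 100 mM Tris-HCl pH 7.5, 80 mM KCl, 4 mM MgCl2, BSA, DTT, yeast tRNA and Tween-20. Apparent Kd is the median of filtered per-cluster curve fits to green signal normalised to red-channel RNA signal and control-cluster median Fmax.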

[1] = designed as: ON switch for flavin mononucleotide, no ligand
[2] = ligand present: flavin mononucleotide, designed as: ON switch for flavin mononucleotide
[3] = designed as: OFF switch for flavin mononucleotide, no ligand
[4] = ligand present: flavin mononucleotide, designed as: OFF switch for flavin mononucleotide

| Sequence | apparent Kd [1] [nM] | apparent Kd [2] [nM] | apparent Kd [3] [nM] | apparent Kd [4] [nM] |
| --- | --- | --- | --- | --- |
| CGUAACUGCAUAGGAUAUUGAUACAUGAGGAUCACCCAUGUUUUUCGGAUUUGUAAUAUACUAAGCAAGAAGGAUGGAGUUACG | 8.04 | 5.66 | – | – |
| UGUCUUUGCACAGGAUAUCAUACAUGAGGAUCACCCAUGUCUAUAAAACAAUGAGAAGGGUGCGUGAUGUGGGCUGCUAUAGCG | 24.7 | 8.3 | – | – |
| AAAAAAAAAAGUCAGGAUAUGCAGGGCGGGACAUGAGGAUCACCCAUGUGGCGGAAAAAAAAAAAGCAGAAGGGACGAAUAAAAAA | 53.2 | 27.4 | – | – |
| GGAUUUACUGAGGAUAUUGCAUCACCCGACUGAUAAGAAGGCAGAACAUGAGGAUCACCCAUGUGGGUCGUCAA | – | – | 21.9 | 28.2 |
| AAGGGUAGGCAGGAUAUCCAGGUCGACACCGCGGGAGAAGGGCUUACAUGAGGAUCACCCAUGUAGGGUGCGAU | – | – | 177 | 129 |
| AACAAUCUAUCUGAGGAUAUCAUGAAAUAAACAUGAGGAUCACCCAUGUGUAGGAAAACUGCAUAUGAGAAGGCAGAUAGAUUGA | 930 | 43.5 | – | – |
| GCACGAUCCUCAGGAUAUCACUGAAACAUGAGGAUCACCCAUGUGCGCAGAUGAGAAGGGAGGACUCCGUCUGACUAAAUGUUA | 109 | 10.6 | – | – |
| GGAGGGCCUCGAGGAUAUCGCUGCGGUCGUCUGACAUGAGGAUCACCCAUGUGAGAAGGCGAGGCUACUGACUAUGCCCGUUAU | – | – | 27.9 | 275 |
| AUCAGCUUGACAGGAUAUACAUGUCAGCGAAAGCUGACAAUCUUAAUAACAUGAGGAUCACCCAUGUAGAAGGGUCGAGCUGAU | – | – | 18.1 | 32.4 |
| AAACUGGAGGACAAGGAUAUGUGCUCUACGACAUGAGGAUCACCCAUGUGAGACGUAGUAGUGAAACAGAAGGUGUCCUAUUGUA | 20.1 | 11.6 | – | – |
| CGGCGGAAGCAGAAGGCAUGAACGGACAUGAGGAUCACCCAUGUUGGAAACUCAUGCCCGAAAGAUGAGGAUAUGCGUCCGGGU | – | – | 71.7 | 18.5 |
| UAAAAUCAUGUAGGAUAUGCGUGGCGAAGCUAUGCAGAAGGACAUGAGGAUCACCCAUGUCUUACCUAGCGUACUAGGUUAAAG | – | – | 19.7 | 107 |
| CGCUCACAUGAGGAUCACCCAUGUCCUAGGAGGUCAGGAUAUAGCUCGCAUGCGUUGAGGCUAGAAGGGACAGCUG | 259 | 74.7 | – | – |
| AUUAAACAUGAGGAUCACCCAUGUGAGGAUAUGCAAAAAAAAUUAUAUUAAAAAAAAAGCAGAAGGCACAUAUA | – | – | 54.7 | 94.6 |
| ACAAGGCAUGUAGGAUAUCCAUUGCGUCGCGAUGGAGAAGGACAACACACAUGAGGAUCACCCAUGUGGUCACCCAUGUCGUGU | – | – | 51.3 | 169 |
| GCUCUCGGAGGAUAUGUGCCGAGUGACAUGAGGAUCACCCAUGUAUUUCUCCUGUAAUCUACAGAAGGCCGAGGCG | – | – | 161 | 23.9 |
| AGGUACGGUCGAUCAUACCAAGGUAGAAGGCGACUGGGAAUGUGAGACAUGAGGAUCACCCAUGUCGAGGAUAUACCUGAAAGU | – | – | 192 | 27.4 |
| GCGUAUUAGGUGUAGCUAGUCAUUCAAGAAGGGUGAAGAACAUGAGGAUCACCCAUGUAGUUUAUACAGGAUAUUGAUAUACGC | 528 | 235 | – | – |
| UAGAAGUCAGGAUAUGCUGCUCGUCACUUGCGUGAUGAGUAGCAGAAGGGACAUGAGGAUCACCCAUGUAAAGG | – | – | 208 | 424 |
| UGUCGUGUUCGAGGAUAUGAAACUAGGCCGGGCACUGUACACCCGCCUGUCUCAGAAGGCGGACAUGAGGAUCACCCAUGUAAA | – | – | 294 | 22.1 |
| GGAUGACAAAGUCAUCCAAUACGAACAUGAGGAUCACCCAUGUAGGAUAUGCUACAUGAGGAUCACCAGAAGGACAUGUGCCUU | – | – | 123 | 135 |
| AAUAUGAGCUGGAAUAUAAACCUGACAUGAGGAUCACCCAUGUAGGAUAUCAGCACGAUAAGUGCUGAGAAGGACAACCAGCUC | – | – | 14 | 14.5 |
| CGGUCGAAGUAAGGAUAUCGACUGGAUAACAGUCGAGAAGGUACAUGAGGAUCACCCAUGUAAUCCUAUAAUAAAUAACGACCG | – | – | 12.1 | 15.5 |
| UUCCAACAUGAGGAUCACCCAUGUCGGAAGCAUUAAGGAUAUGGGCGGCCGGUGGCUGAACCAGAAGGUAAGCCAG | 15.3 | 18.1 | – | – |
| CUCUAUCAUGUAGGAUAUGCGUGGCGAAGCUAUGCAGAAGGACAUGAGGAUCACCCAUGUCUUUCUGUCUGCGGACGGACAGGG | – | – | 33.1 | 69.2 |
| GGGUACAUCGGAGGAUAUCAUGUAAAUACAUGAGGAUCACCCAUGUCGAUGGAGACAUCGGAGAUUGAGAAGGCCGAUGUACAG | 146 | 8.38 | – | – |
| GUUGGGUGUCAUGUCGCACAUGAGGAUCACCCAUGUAGGAGGUAGGAUAUCCACGAGAAACAAGAGGAGAAGGGCCAUUAGCGU | – | – | 23.5 | 29.2 |
| GUGCCUAUCUGAGGAUAUCAACGCACUUGAGCGUGAGAAGGCAGAGGUACAUGAGGAUCACCCAUGUCCUCCAUAAAAUAAAAG | – | – | 6.65 | 14.1 |

| Sequence | apparent Kd [1] [nM] | apparent Kd [2] [nM] | apparent Kd [3] [nM] | apparent Kd [4] [nM] |
| --- | --- | --- | --- | --- |
| UCUCGAUGUGUAGGAUAUCUGAUCACUAUGACAAGAGAAGGGCACAUGAGGAUCACCCAUGUGGAGGACCACUGGUUCAGAUUA | – | – | 35.8 | 64.9 |
| AGCUAGUCAGGAUAUACGAAAAUGUCAGAAGCUGAGAAGGGACAUGAGGAUCACCCAUGUAGAAGGGACUAGCA | – | – | 57.5 | 299 |
| UUAGUUUUGCAAGGAUAUGUUUAUUUAUAGUUGCCUCUUACAUGAGGAUCACCCAUGUUUUACUUACAGAAGGUGCAAUGAUUU | – | – | 165 | 416 |
| GGAUGACAAAGUCAUCCAUAACGAACAUGAGGAUCACCCAUGUAGGAUAUGCUACUCAAAGAGUAGCAGAAGGACAUGUGCCUU | – | – | 36 | 239 |
| AUUAAUAAUCGAGGAUAUCACGUCGAAUAGACGUGAGAAGGCGAUCAUAACAUGAGGAUCACCCAUGUAUUACAUGAAGUUAAU | 27.5 | 23.9 | – | – |
| AAUAACAGAGGAUAUACUGUUUUAUGUGUUUAUUGUUUUAAACAUGAGGAUCACCCAUGUAGAAGGCUGAAUAA | – | – | 27.4 | 27.8 |
| CUAAAUCAUGUAGGAUAUGCAUGGCGAAGCUACGCAGAAGGACAUGAGGAUCACCCAUGUCUGUCCGACUGCGUACAGUCGGAC | – | – | 21.6 | 114 |
| GCGAUGUCAGGAUAUGUGUAAAGAAUAAAACAAAUAACAACACAGAAGGGACAUGAGGAUCACCCAUGUUACGC | – | – | 30.1 | 37.2 |
| CGUUUAUAUAUGGGUUUAUAUUAUGAGGAUAUCAAUAUUUAAUACAUGAGGAUCACCCAUGUUACUGAGAAGGCAUAAUUAACG | – | 6.99 | – | – |
| GUAGCAUGCCAAGGAUAUUCAUAUAGUAGGCAAACAUGAGGAUCACCCAUGUAAUGAGAGCAGUGGGAGAAGGUGGGAUGCUAC | 51.5 | 31.9 | – | – |
| AAAAAACAUGAGGAUCACCCAUGUGAGGAUAUGCGAAAAAAAAAAAAAAAAAAAAAAAGCAGAAGGCACAAAAA | – | – | 43.9 | 60.8 |
| AUCAGCUCGUCAGGAUAUACGUCACUGCGUCAGCAGUGUGGUAAAAUCACAUGAGGAUCACCCAUGUAGAAGGGACGAGCUGAU | – | – | 6.18 | 14.4 |
| CCCUAAUAUCGAGGAUAUGUCUAGACACAUGAGGAUCACCCAUGUAUGUGUAUAGAAGGCGAUAUUAACAGCAUGUUACAUGGG | 315 | 101 | – | – |
| CAGGUAGACUGAGGAUAUACACUAAACAGCUAGUCUAUCUAGCUGGUCACAUGAGGAUCACCCAUGUAGAAGGCAGUCUGCCUG | – | – | 17.8 | 35.9 |
| AUCAGCUCGUCAGGAUAUACGUGACUGCGUCAGCAGUGUGGUAAGAUCACAUGAGGAUCACCCAUGUAGAAGGGACGAGCUGAU | – | – | 53.2 | 580 |
| AACAGUACAGGAUAUACAUGAGGAUCACCCAUGUGAGCGUUAAGUGCCGUAGCACAAAGUAGAAGGGUACUGGA | – | – | 29.9 | 92.5 |
| AAAGCAACAUGAGGAUCACCCAUGUAGGAUAUCGCUAUUGUAAUCAUGAAACAUGAUUACAAUAGCGAGAAGGACAUAUGCUCC | – | – | 6.61 | 11.2 |
| AAAACUCACGUAGGAUAUCAUUCCUUAAGGUAGUGAGAAGGACGUGACUACAUGUCCUAAAACAUGAGGAUCACCCAUGUAGGC | – | – | 33.5 | 26.5 |
| UUUUAACAUGAGGAUCACCCAUGUGAGGAUAUCGAAAUUUAUAUUAAUAUUAUUAAAACGAGAAGGCACAUUUU | – | – | 63.1 | 82.8 |
| GGCGAACAGGCUAACAUGAGGAUCACCCAUGUGGACUCAUGGUAGGAUAUCGGGAAGGAGGAAACCGAGAAGGGCCGGUGAGCA | 202 | 43.6 | – | – |
| AGAAAGUCAGGAUAUCAGAAACUAGUCGAAACGACUAGAAAUGAGAAGGGACAUGAGGAUCACCCAUGUAAGAA | – | – | 29.7 | 43.4 |
| CCUUUGAAGAUCCUAGUUUUCGACAUGAGGAUCACCCAUGUGCAGGAUAUCGUGCCAGUGCUGUGCGAGAAGGGCAGUCUCUGC | – | – | 63.2 | 70.9 |
| CAUGGAACAUAGGAUAUCUCGCGGCUAGGCUGCAGAGAAGGAUGUACAUGAGGAUCACCCAUGUAUGAUCCAAU | – | – | 18.9 | 28.2 |
| AAGAGACAUCAGAAGGGAACCCAAACGCGCGGUUCAGGAUAUGAGAUCUUAUGUAGUUCGACAUGAGGAUCACCCAUGUCCGCG | 101 | 8.22 | – | – |
| UUGUUAUAUGUAGGAUAUGCAUAUUAUUAUUAUGCAGAAGGACAUGAGGAUCACCCAUGUAUAUUGUUGUUAUAUAUUAUAUAU | – | – | 24 | 28.4 |
| UGACGGAGCUGAGGAUAUAACAUGAGGAUCACCCAUGUAAGUCUCCAGGAAACUGGAGACAAAUGUUAGAAGGCAGCUCCGUCA | – | – | 39.4 | 50.7 |
| AAAAAGUGAGGAUAUGCACUGUCCUGUAGACACGAGCAGUUGUAGAAGGCACAUGAGGAUCACCCAUGUUUAAA | – | – | 29.2 | 25.9 |
